In ChEMBL document CHEMBL1138069, “Synthesis and SAR of 1,3-disubstituted cyclohexylmethyl urea and amide derivatives as non-peptidic motilin receptor antagonists” (Bioorg Med Chem Lett, 2006) one finds IC50, inhibition and Activity data, which are given here for 25 compounds.

For orientation: IC50 means the concentration needed to halve the response being measured. Usually inhibition stands for the change of the read-out against control, counted positive when it falls. Higher therefore signals a strong effect.

In assay [1] the target is T1, Motilin receptor (Oryctolagus cuniculus, UniProt A5A4K8). Description: Inhibition of [125]I-motilin binding to rabbit motilin receptor. The essentials:
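Rabbit colon membranes, homogenized in Tris–HCl pH 7.5 and centrifuged, with the pellet stored frozen. Bound tracer was separated by centrifugation. Nonspecific binding was taken with unlabeled porcine motilin. IC50 values are means of at least two separate determinations.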

Assay [2] deals with Motilin receptor (Oryctolagus cuniculus) (UniProt A5A4K8). Put plainly: Inhibition of [125]I-motilin binding to rabbit motilin receptor at 1 uM.
Motilin receptor (Oryctolagus cuniculus), sequence (A5A4K8 as listed by the source): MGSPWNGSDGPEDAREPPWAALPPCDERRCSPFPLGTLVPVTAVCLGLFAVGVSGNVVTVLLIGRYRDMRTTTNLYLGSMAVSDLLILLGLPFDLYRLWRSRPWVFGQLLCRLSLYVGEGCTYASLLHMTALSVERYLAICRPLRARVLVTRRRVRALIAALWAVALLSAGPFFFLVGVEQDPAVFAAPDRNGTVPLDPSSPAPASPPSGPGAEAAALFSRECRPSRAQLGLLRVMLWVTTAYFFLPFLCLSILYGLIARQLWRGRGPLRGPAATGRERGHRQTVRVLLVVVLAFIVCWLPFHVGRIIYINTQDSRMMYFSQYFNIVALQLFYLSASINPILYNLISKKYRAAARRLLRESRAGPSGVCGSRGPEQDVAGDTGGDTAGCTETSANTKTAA
Assay [3] addresses T1, Motilin receptor. Put plainly: Activity at rabbit duodenum motilin receptor by tissue contractility assay. In kind it is functional.
The target of assay [4] is Motilin receptor (Oryctolagus cuniculus) (UniProt A5A4K8). Put plainly: Agonist activity at rabbit duodenum motilin receptor by tissue contractility assay at 10 uM. In kind it is functional.
The target in assay [5] is T2, Motilin receptor (Homo sapiens, UniProt O43193). Description: Agonist activity at human motilin receptor transfected in HEK293 cells assessed as inhibition of motilin-induced intracellular calcium mobilization at 30 uM. In kind it is functional, cell-based.
T2 sequence (O43193 whole entry): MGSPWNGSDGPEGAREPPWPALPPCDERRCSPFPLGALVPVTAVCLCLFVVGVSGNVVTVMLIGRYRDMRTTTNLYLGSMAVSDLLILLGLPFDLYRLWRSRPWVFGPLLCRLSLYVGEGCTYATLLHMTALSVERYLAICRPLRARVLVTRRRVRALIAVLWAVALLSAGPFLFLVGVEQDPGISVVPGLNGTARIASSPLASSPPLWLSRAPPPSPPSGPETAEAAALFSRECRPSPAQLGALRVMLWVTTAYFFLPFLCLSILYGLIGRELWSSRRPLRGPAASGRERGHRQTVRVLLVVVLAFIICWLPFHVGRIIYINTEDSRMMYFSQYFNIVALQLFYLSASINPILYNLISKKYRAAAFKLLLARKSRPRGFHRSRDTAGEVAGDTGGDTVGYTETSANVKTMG
The target in assay [6] is T1, Motilin receptor. Description: Inhibition of [125]I-motilin binding to rabbit motilin receptor.
The target in assay [7] is T2, Motilin receptor. Put plainly: Activity at human motilin receptor transfected in HEK293 cells assessed as inhibition of motilin-induced intracellular calcium mobilization. It counts as functional, cell-based.

Active and inactive are the calls of the source. The rule behind the calls is not given here.

T1 sequence (A5A4K8 whole entry): as the sequence (A5A4K8 as listed by the source) above

`O=C(Nc1ccccc1)N(CC1=C[C@@](Cc2ccccc2)(NC(=O)C(Cl)(Cl)Cl)CC1)c1cccc(OCCN2CCOCC2)c1` yielded an IC50 in assay [1] of 20 nM.
On to `O=C(Nc1ccccc1)N(CC1=C[C@@](Cc2cccc(Cl)c2)(NC(=O)C(Cl)(Cl)Cl)CC1)c1cccc(OCCN2CCOCC2)c1`, for which the IC50 in assay [1] amounted to 10 nM.
The same measure, in the same setting: in the case of `O=C(Nc1ccccc1)N(CC1CCCC(N(Cc2ccccc2)C(=O)C(Cl)(Cl)Cl)C1)c1cccc(OCCN2CCOCC2)c1` (racemic) it was 957 nM.
Consider `O=C(Nc1ccccc1)N(c1cccc(OCCN2CCOCC2)c1)C1CCC(CN(Cc2cccc(Cl)c2)C(=O)C(Cl)(Cl)Cl)C1` (stereo unspecified), for which the inhibition in assay [2] was determined as 4%.
Regarding `O=C(c1ccc(F)cc1)N(CC1CCCC(N(Cc2ccccc2)C(=O)C(Cl)(Cl)Cl)C1)c1cccc(OCCN2CCCC2)c1` (racemic), the half-inhibitory concentration (IC50) turned out to be 58 nM in assay [1] and 27 nM in assay [3]. In addition, the result in assay [4] and in assay [5] was inactive.
Regarding `CC(C)(C)C(=O)N(Cc1ccccc1)C1CCCC(CN(C(=O)Nc2ccccc2)c2cccc(OCCN3CCCC3)c2)C1` (racemic), the IC50 in assay [6] was 21 nM.
`O=C(Nc1ccccc1)N(CC1CCCC(N(Cc2cccc([N+](=O)[O-])c2)C(=O)C(Cl)(Cl)Cl)C1)c1cccc(OCCN2CCOCC2)c1` (racemic): the half-maximal inhibitory concentration (IC50) in assay [1] turned out to be 35 nM.
The compound `O=C(Nc1ccccc1)N(CC1CCCC(N(Cc2ccccc2)C(=O)CCc2ccccc2)C1)c1cccc(OCCN2CCOCC2)c1` (stereo unspecified) had an IC50 in assay [1] of 730 nM.
`O=C(c1ccc(F)cc1)N(CC1CCCC(N(Cc2cccc(Cl)c2)C(=O)C(Cl)(Cl)Cl)C1)c1cccc(OCCN2CCCC2)c1` (racemic): the IC50 in assay [1] worked out at 58 nM; in assay [7], 267 nM. For the same compound, the result in assay [4] and in assay [5] was inactive.
In turn, `COc1cccc(C(=O)NC2CCCC(CN(C(=O)Nc3ccccc3)c3cccc(OCCN4CCOCC4)c3)C2)c1` (racemic) had an inhibition in assay [2] of 26%.
`COc1cccc(C(=O)N(Cc2cccc(Cl)c2)C2CCC(CN(C(=O)Nc3ccccc3)c3cccc(OCCN4CCOCC4)c3)CC2)c1` (racemic) had an inhibition in assay [2] of 6%.
Same read-out and setting: under `O=C(Nc1ccccc1)N(CC1CCCC(N(Cc2cccc(Cl)c2)C(=O)C(Cl)(Cl)Cl)C1)c1cccc(OCCN2CCOCC2)c1` (racemic) stands 23%.
On to `CC(C)(C)C(=O)N(Cc1ccccc1)[C@@H]1CCC[C@H](CN(C(=O)c2ccc(F)cc2)c2cccc(OCCN3CCCC3)c2)C1`, for which the result in assay [4] and in assay [5] was inactive. In assay [7], the IC50 amounted to 338 nM.
As for `CC(C)(C)C(=O)N(Cc1ccccc1)C1CCCC(CN(C(=O)c2ccc(F)cc2)c2cccc(OCCN3CCCC3)c2)C1` (racemic), the result in assay [4] and in assay [5] was inactive. In assay [7], the IC50 stood at 990 nM.
In turn, `O=C(Nc1ccccc1)N(CC1CCCC(N(Cc2ccccc2)C(=O)c2cccc([N+](=O)[O-])c2)C1)c1cccc(OCCN2CCOCC2)c1` (racemic) had an IC50 in assay [1] of 1160 nM.
`COc1cccc(C(=O)N(Cc2cccc(Cl)c2)C2CCCC(CN(C(=O)Nc3ccccc3)c3cccc(OCCN4CCOCC4)c3)C2)c1` (racemic) returned an IC50 in assay [1] of 650 nM.
Turning to `CC(C)(C)C(=O)N(Cc1ccccc1)[C@H]1CCC[C@@H](CN(C(=O)c2ccc(F)cc2)c2cccc(OCCN3CCCC3)c2)C1`, the result in assay [4] and in assay [5] was inactive. The IC50 in assay [7] was 2480 nM.
As for `O=C(Nc1ccccc1)N(CC1CCCC(NCc2cccc(Cl)c2)C1)c1cccc(OCCN2CCOCC2)c1` (racemic), the inhibition in assay [2] amounted to 28%.
Still for that read-out and setting: in the case of `CC(C)(C)C(=O)N(Cc1ccccc1)C1CCCC(CN(C(=O)Nc2ccccc2)c2cccc(OCCN3CCOCC3)c2)C1` (racemic) it was 50%.
In the case of `O=C(c1ccc(F)cc1)N(CC1CCCC(N(Cc2cccc([N+](=O)[O-])c2)C(=O)C(Cl)(Cl)Cl)C1)c1cccc(OCCN2CCCC2)c1` (stereo unspecified), the IC50 in assay [1] turned out to be 14 nM; in assay [7], 52 nM. Also, the result in assay [4] and in assay [5] was inactive.
Compound `O=C(Nc1ccccc1)N(CC1CCCC(N(Cc2ccccc2)C(=O)c2ccco2)C1)c1cccc(OCCN2CCOCC2)c1` (racemic) came in with an IC50 in assay [1] of 656 nM.
The compound `O=C(Nc1ccccc1)N(CC1CCCC(N(Cc2ccccc2)C(=O)c2ccc(-c3ccccc3)cc2)C1)c1cccc(OCCN2CCOCC2)c1` (racemic) registered an inhibition in assay [2] of 3%.
Turning to `O=C(c1ccc(F)cc1)N(CC1CCCC(N(Cc2cccc(Cl)c2)C(=O)C(Cl)(Cl)Cl)C1)c1cccc(OCCN2CCCCC2)c1` (racemic), the IC50 in assay [1] is 63 nM; in assay [3], 21 nM; in assay [7], 228 nM. For the same compound, the result in assay [4] and in assay [5] was inactive.
Compound `O=C(Nc1ccccc1)N(CC1CCCC(N(Cc2cccc(C(F)(F)F)c2)C(=O)C(Cl)(Cl)Cl)C1)c1cccc(OCCN2CCOCC2)c1` (racemic) had an inhibition in assay [2] of 58%.
`CC(C)(C)C(=O)N(Cc1ccccc1)C1CCCC(CN(C(=O)c2ccc(F)cc2)c2cccc(OCCN3CCOCC3)c2)C1` (racemic) yielded an IC50 in assay [1] of 772 nM. In addition, the result in assay [4] and in assay [5] was inactive.
